From ChEMBL document CHEMBL2401735, “Synthesis and cytotoxicity of novel (thiazol-2-yl)hydrazine derivatives as promising anti-Candida agents” (Eur J Med Chem, 2013)
≈ marks a conversion by molar mass, not a printed value.

What was measured:
[1] = system: HEp-2; test: Cytotoxicity against human Hep2 cells assessed as dilatation of endoplasmic reticulum at 100 ug/ml after 24 hrs by transmission electron microscopic analysis; assay type: cell-based; details: hep-2, 24 h
Method in brief: (§1)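 Hep2 cells treated and then examined by transmission electron microscopy, with unexposed cells as controls. Samples stained with 0.1% tannic acid for 30 min and uranyl acetate (5 mg/mL) for 1 h at 25 °C, dehydrated in graded acetone, embedded in Epon-812. Ultrathin sections counterstained with uranyl acetate and lead citrate before viewing.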

[2] = system: HEp-2; test: Cytotoxicity against human Hep2 cells assessed as mitochondrial swelling at 5 ug/ml after 24 hrs by transmission electron microscopic analysis; assay type: cell-based; details: hep-2, 24 h; method in brief: as §1
[3] = system: HEp-2; test: Cytotoxicity against human Hep2 cells assessed as loss of cristae at 5 ug/ml after 24 hrs by transmission electron microscopic analysis; assay type: cell-based; details: hep-2, 24 h; method in brief: as §1
[4] = Cytotoxicity against human Hep2 cells assessed as reduction of cell viability after 24 hrs by trypan blue exclusion assay; assay type: cell-based; details: HEp-2 cells
Method in brief: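 Hep2 cells in DMEM with 10% FBS, penicillin-streptomycin, 5% CO₂, 37 °C. Cells at 1 × 10⁵/mL exposed 24 h to seven concentrations (0.005-100 µg/mL), DMSO ≤0.5% final; controls were medium alone, DMSO, and 1 mM sodium nitroprusside. Cells scraped, allowed 30 min recovery, mixed 1:1 with 0.4% trypan blue, counted by hemocytometer by two operators.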

[5] = Cytotoxicity against human Hep2 cells assessed as cell survival fraction at 0.005 ug/ml after 24 hrs by trypan blue exclusion assay (reference value: 97 to 98%); assay type: cell-based; details: HEp-2 cells, read-out: Survival
[6] = Cytotoxicity against human Hep2 cells assessed as cell survival fraction at 0.05 ug/ml after 24 hrs by trypan blue exclusion assay (reference value: 97 to 98%); assay type: cell-based; details: HEp-2 cells, read-out: Survival
[7] = Cytotoxicity against human Hep2 cells assessed as cell survival fraction at 0.5 ug/ml after 24 hrs by trypan blue exclusion assay (reference value: 97 to 98%); assay type: cell-based; details: HEp-2 cells, read-out: Survival
[8] = Cytotoxicity against human Hep2 cells assessed as cell survival fraction at 5 ug/ml after 24 hrs by trypan blue exclusion assay (reference value: 97 to 98%); assay type: cell-based; details: HEp-2 cells, read-out: Survival
[9] = Cytotoxicity against human Hep2 cells assessed as cell survival fraction at 10 ug/ml after 24 hrs by trypan blue exclusion assay (reference value: 97 to 98%); assay type: cell-based; details: HEp-2 cells, read-out: Survival
[10] = Cytotoxicity against human Hep2 cells assessed as cell survival fraction at 50 ug/ml after 24 hrs by trypan blue exclusion assay (reference value: 97 to 98%); assay type: cell-based; details: HEp-2 cells, read-out: Survival
[11] = Cytotoxicity against human Hep2 cells assessed as cell survival fraction at 100 ug/ml after 24 hrs by trypan blue exclusion assay (reference value: 97 to 98%); assay type: cell-based; details: HEp-2 cells, read-out: Survival
[12] = system: [Candida] sake; test: Anticandida activity against Candida sake clinical isolate assessed as growth inhibition after 24 hrs by broth microdilution method; assay type: functional; details: Fermentozyma sake
Method in brief: (§2)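 Clinical Candida isolates subcultured for purity and optimal growth before testing; compounds dissolved in DMSO. Broth microdilution per NCCLS in Sabouraud dextrose broth, serial dilutions, inoculum about 10³/mL, with growth control and medium-only control; 24 h incubation at 37 °C. MIC is the lowest concentration giving complete visible inhibition.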

[13] = system: Candida parapsilosis; test: Anticandida activity against Candida parapsilosis clinical isolate assessed as growth inhibition after 24 hrs by broth microdilution method; assay type: functional; details: Lodderomyces parapsilosis; method in brief: as §2
[14] = system: Pichia kudriavzevii; test: Anticandida activity against Candida krusei clinical isolate assessed as growth inhibition after 24 hrs by broth microdilution method; assay type: functional; method in brief: as §2
[15] = system: Candida tropicalis; test: Anticandida activity against Candida tropicalis clinical isolate assessed as growth inhibition after 24 hrs by broth microdilution method; assay type: functional; method in brief: as §2
[16] = system: Nakaseomyces glabratus; test: Anticandida activity against Candida glabrata clinical isolate assessed as growth inhibition after 24 hrs by broth microdilution method; assay type: functional; method in brief: as §2
[17] = system: Candida albicans; test: Anticandida activity against Candida albicans clinical isolate assessed as growth inhibition after 24 hrs by broth microdilution method; assay type: functional; method in brief: as §2
[18] = system: Klebsiella oxytoca; test: Antibacterial activity against Klebsiella oxytoca assessed as growth inhibition after 18 to 22 hrs by broth microdilution method; assay type: functional
Method in brief: (§3)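 Bacterial isolates subcultured for purity, identified conventionally. Broth microdilution per NCCLS in Mueller-Hinton II broth; plates with growth control (no compound) and medium-only control, incubated 18-22 h at 35 °C. MIC taken as lowest concentration giving complete growth inhibition by unaided eye.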

[19] = system: Proteus mirabilis; test: Antibacterial activity against Proteus mirabilis assessed as growth inhibition after 18 to 22 hrs by broth microdilution method; assay type: functional; method in brief: as §3
[20] = system: Enterobacter sp.; test: Antibacterial activity against Enterobacter spp. assessed as growth inhibition after 18 to 22 hrs by broth microdilution method; assay type: functional; method in brief: as §3
[21] = system: Escherichia coli; test: Antibacterial activity against Escherichia coli assessed as growth inhibition after 18 to 22 hrs by broth microdilution method; assay type: functional; method in brief: as §3
[22] = system: Enterococcus faecalis; test: Antibacterial activity against […] assessed as growth inhibition after 18 to 22 hrs by broth microdilution method; assay type: functional; method in brief: as §3
[23] = system: Staphylococcus warneri; test: Antibacterial activity against Staphylococcus warneri assessed as growth inhibition after 18 to 22 hrs by broth microdilution method; assay type: functional; method in brief: as §3
[24] = system: Staphylococcus aureus; test: Antibacterial activity against Staphylococcus aureus assessed as growth inhibition after 18 to 22 hrs by broth microdilution method; assay type: functional; method in brief: as §3
[25] = system: Streptococcus alpha-hemolyticus; test: Antibacterial activity against Streptococcus alpha-hemolyticus assessed as growth inhibition after 18 to 22 hrs by broth microdilution method
[26] = system: HEp-2; test: Cytotoxicity against human Hep2 cells assessed as appearance of autophagic vacuoles near to mitochondrial proximity in cytoplasm at 5 to 100 ug/ml after 24 hrs by transmission electron microscopic analysis; assay type: cell-based; details: hep-2, 24 h; method in brief: as §1
[27] = system: HEp-2; test: Cytotoxicity against human Hep2 cells assessed as cell survival at 100 ug/ml after 24 hrs by transmission electron microscopic analysis; assay type: cell-based; details: hep-2, 24 h; method in brief: as §1
[28] = system: HEp-2; test: Cytotoxicity against human Hep2 cells assessed as induction of vacuolization in proximity of mitochondria at 5 ug/ml after 24 hrs by transmission electron microscopic analysis; assay type: cell-based; details: hep-2, 24 h; method in brief: as §1
[29] = system: HEp-2; test: Cytotoxicity against human Hep2 cells assessed as appearance of finely granular cytoplasm at 5 ug/ml after 24 hrs by transmission electron microscopic analysis; assay type: cell-based; details: hep-2, 24 h; method in brief: as §1

SMILES | CC50 at 24 h [4] | viability at 24 h, 0.005 ug/ml [5] | viability at 24 h, 0.05 ug/ml [6] | viability at 24 h, 0.5 ug/ml [7] | viability at 24 h, 5 ug/ml [8] | viability at 24 h, 10 ug/ml [9] | viability at 24 h, 50 ug/ml [10] | viability at 24 h, 100 ug/ml [11] | MIC [12] | MIC [13] | MIC [14] | MIC [15] | MIC [16] | MIC [17] | MIC [18] | MIC [19] | MIC [20] | MIC [21] | MIC [22] | MIC [23] | other results
CC/C(C)=N/Nc1nc(-c2ccc(OC)cc2)cs1 | 25 µg/mL (≈ 90.8 µM) | 78% | 71% | 64% | 69% | 64% | 0% | 0% | 2 µg/mL (≈ 7.26 µM) | 2 µg/mL (≈ 7.26 µM) | 2 µg/mL (≈ 7.26 µM) | 2 µg/mL (≈ 7.26 µM) | 2 µg/mL (≈ 7.26 µM) | 0.25 µg/mL (≈ 0.908 µM) | > 256 µg/mL | > 256 µg/mL | > 256 µg/mL | > 256 µg/mL | > 256 µg/mL | > 256 µg/mL | Activity [1]: Toxic; Activity [2]: Toxic; Activity [3]: Toxic; MIC [24]: > 256 µg/mL; MIC [25]: > 256 µg/mL
CCC/C(C)=N/Nc1nc(-c2ccc(C)cc2)cs1 | ≥ 100 µg/mL | 97% | 94% | 91% | 93% | 83.2% | 72.8% | 62% | 2 µg/mL (≈ 7.32 µM) | 2 µg/mL (≈ 7.32 µM) | 2 µg/mL (≈ 7.32 µM) | 2 µg/mL (≈ 7.32 µM) | 0.5 µg/mL (≈ 1.83 µM) | 0.5 µg/mL (≈ 1.83 µM) | > 256 µg/mL | > 256 µg/mL | > 256 µg/mL | > 256 µg/mL | > 256 µg/mL | > 256 µg/mL | Activity [26]: Toxic; MIC [24]: > 256 µg/mL; MIC [25]: > 256 µg/mL
Clc1ccccc1C(c1ccccc1)(c1ccccc1)n1ccnc1 [CLOTRIMAZOLE] | 38 µg/mL (≈ 110 µM) | 94.4% | 93% | 93.4% | 92.5% |  | 0% | 0% | 4 µg/mL (≈ 11.6 µM) |  |  | 2 µg/mL (≈ 5.8 µM) | 2 µg/mL (≈ 5.8 µM) |  |  |  |  |  |  |  | Activity [27]: Toxic; Activity [28]: Toxic; Activity [29]: Toxic
